The source made the active and inactive calls. No cut-off for these calls is given here.
Key:
Calf thymus DNA [1] = assay: Binding affinity to calf thymus DNA assessed as bathochromatic shift at 1:1 to 16:1 compound to DNA ratio by UV-visible spectra analysis; type: nucleic-acid assay; settings: Bos taurus
Procedure, shortened: (§1)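 Calf thymus DNA stock sonicated on ice to limit precipitation of the complex. DNA concentration was taken from the supplier's phosphorus content. UV-visible spectra were recorded.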

P388 [2] = assay: Antitumor activity against mouse P388 cells allografted in mouse assessed as increase in survival time at 0.5 mg/kg, ip qd administered for 9 days relative to control; type: functional; settings: route intraperitoneal
P388 [3] = assay: Antitumor activity against mouse P388 cells allografted in mouse assessed as change in survival time at 4 mg/kg, ip qd administered for 9 days relative to control; type: functional; settings: route intraperitoneal
P388 [4] = assay: Antitumor activity against mouse P388 cells allografted in mouse assessed as increase in survival time at 1 mg/kg, ip qd administered for 9 days relative to control; type: functional; settings: route intraperitoneal
P388 [5] = assay: Antitumor activity against mouse P388 cells allografted in mouse assessed as increase in survival time at 0.25 mg/kg, ip qd administered for 9 days relative to control; type: functional; settings: route intraperitoneal
L1210 [6] = assay: Inhibition of DNA synthesis in mouse L1210 cells preincubated for 3 hrs followed by [3H]-thymidine addition measured after 1 hr by scintillation spectrometric analysis; type: functional; settings: read-out: ED50 (the source's name)
Procedure, shortened: (§2)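 L1210 suspension at 2 × 10^6/ml in 1640 medium with 10% fetal calf serum and 20 mM HEPES, pH 7.2. Drug tested at 100 to 0.100 µM in half-log steps, 3 h at 37° with shaking. Pulse 1 h with 0.5 µCi/ml [3H]thymidine (DNA) or [3H]uridine (RNA). TCA-precipitable counts expressed as % of control; ED50 read from the points bracketing 50%, with the bracketing assays repeated.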

L1210 [7] = assay: Inhibition of RNA synthesis in mouse L1210 cells preincubated for 3 hrs followed by [3H]-uridine addition measured after 1 hr by scintillation spectrometric analysis; type: functional; settings: read-out: ED50 (the source's name); procedure, shortened: as §2
P388 [8] = assay: Antitumor activity against mouse P388 cells allografted in mouse assessed as increase in survival time at 0.06 mg/kg, ip qd administered for 9 days relative to control; type: functional; settings: route intraperitoneal
P388 [9] = assay: Antitumor activity against mouse P388 cells allografted in mouse assessed as increase in survival time at 0.12 mg/kg, ip qd administered for 9 days relative to control; type: functional; settings: route intraperitoneal
Calf thymus DNA [10] = assay: Binding affinity to calf thymus DNA assessed as decrease in absorptivity of visible maxima of compound at 1:1 to 16:1 compound to DNA ratio by UV-visible spectra analysis; type: nucleic-acid assay; settings: Bos taurus; procedure, shortened: as §1
Mus musculus [11] = assay: Acute toxicity in mouse allografted with mouse P388 cells assessed as survival less than 5 days at 0.06 to 4 mg/kg, ip qd; type: organism-based; parameters: dose 0.06-4 mg/kg, route intraperitoneal; settings: in vivo, 120 h
Procedure, shortened: (§3)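 BDF or CDF mice were implanted ip with 10^6 P-388 lymphocytic leukemia cells on day 0 and dosed ip on days 1-9. Acute toxic drug deaths were scored as survival of less than 5 days after the start of treatment. Testing was done by the NCI Drug Research and Development Program.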

Calf thymus DNA [12] = assay: Binding affinity to calf thymus DNA assessed as increase in melting temperature at 2.1 x 10^-5 M by UV spectrophotometric analysis; type: nucleic-acid assay; settings: Bos taurus
L1210 [13] = assay: Inhibition of DNA synthesis in mouse L1210 cells at < 100 uM preincubated for 3 hrs followed by [3H]-thymidine addition measured after 1 hr by scintillation spectrometric analysis; type: functional, cell-based; procedure, shortened: as §2
L1210 [14] = assay: Inhibition of RNA synthesis in mouse L1210 cells at < 100 uM preincubated for 3 hrs followed by [3H]-uridine addition measured after 1 hr by scintillation spectrometric analysis; type: functional, cell-based; procedure, shortened: as §2
P388 [15] = assay: Antitumor activity against mouse P388 cells allografted in mouse assessed as increase in survival time at 50 mg/kg, ip qd administered for 9 days relative to control; type: functional; settings: route intraperitoneal
P388 [16] = assay: Antitumor activity against mouse P388 cells allografted in mouse assessed as increase in survival time at 6.25 mg/kg, ip qd administered for 9 days relative to control; type: functional; settings: route intraperitoneal
P388 [17] = assay: Antitumor activity against mouse P388 cells allografted in mouse assessed as increase in survival time at 12.5 mg/kg, ip qd administered for 9 days relative to control; type: functional; settings: route intraperitoneal
P388 [18] = assay: Antitumor activity against mouse P388 cells allografted in mouse assessed as increase in survival time at 25 mg/kg, ip qd administered for 9 days relative to control; type: functional; settings: route intraperitoneal
P388 [19] = assay: Antitumor activity against mouse P388 cells allografted in mouse assessed as increase in survival time at 1.56 mg/kg, ip qd administered for 9 days relative to control; type: functional; settings: route intraperitoneal
Calf thymus DNA [20] = assay: Binding affinity to calf thymus DNA assessed as increase in melting temperature at 1.54 x 10^-5 M by UV spectrophotometric analysis; type: nucleic-acid assay; settings: Bos taurus
Mus musculus [21] = assay: Acute toxicity in mouse allografted with mouse P388 cells assessed as survival less than 5 days at 1.56 to 50 mg/kg, ip qd; type: organism-based; parameters: dose 1.56-50 mg/kg, route intraperitoneal; settings: in vivo, 120 h; procedure, shortened: as §3
P388 [22] = assay: Antitumor activity against mouse P388 cells allografted in mouse assessed as increase in survival time at 3.12 mg/kg, ip qd administered for 9 days relative to control; type: functional; settings: route intraperitoneal
Calf thymus DNA [23] = assay: Binding affinity to calf thymus DNA assessed as increase in melting temperature at 1.63 x 10^-5 M by UV spectrophotometric analysis; type: nucleic-acid assay; settings: Bos taurus
Mus musculus [24] = assay: Acute toxicity in mouse allografted with mouse P388 cells assessed as survival less than 5 days at 1.56 to 75 mg/kg, ip qd; type: organism-based; parameters: dose 1.56-75 mg/kg, route intraperitoneal; settings: in vivo, 120 h; procedure, shortened: as §3
P388 [25] = assay: Antitumor activity against mouse P388 cells allografted in mouse assessed as increase in survival time at 75 mg/kg, ip qd administered for 9 days relative to control; type: functional; settings: route intraperitoneal
Calf thymus DNA [26] = assay: Binding affinity to calf thymus DNA assessed as increase in melting temperature at 2 x 10^-5 M by UV spectrophotometric analysis; type: nucleic-acid assay; settings: Bos taurus
P388 [27] = assay: Antitumor activity against mouse P388 cells allografted in mouse assessed as increase in survival time at 2 mg/kg, ip qd administered for 9 days relative to control; type: functional; settings: route intraperitoneal

Row | SMILES | Activity (Calf thymus DNA [1]) | T/C (P388 [2]) | T/C (P388 [3]) | T/C (P388 [4]) | T/C (P388 [5]) | EC50 (L1210 [6]) | EC50 (L1210 [7]) | T/C (P388 [8]) | T/C (P388 [9]) | Activity (Calf thymus DNA [10]) | Activity (Mus musculus [11]) | inhibition (L1210 [13]) | inhibition (L1210 [14]) | T/C (P388 [15]) | T/C (P388 [16]) | T/C (P388 [17]) | T/C (P388 [18]) | T/C (P388 [19]) | T/C (P388 [22]) | further results
1 | COc1cccc2c1C(=O)c1c(O)c3c(c(O)c1C2=O)C[C@@](O)(C(=O)CO)C[C@@H]3O[C@H]1C[C@H](N)[C@H](O)[C@H](C)O1 [DOXORUBICIN] | Active | 182 | 71 | 212 | 162 | 800 nM | 900 nM | 139 | 156 | Active | Non-toxic | – | – | – | – | – | – | – | – | ΔTm (Calf thymus DNA [12]): 17.8 °C
2 | COc1cccc2c1C(=O)c1c(O)c3c(c(O)c1C2=O)C[C@@](O)(C(=O)O)C[C@@H]3O | – | – | – | – | – | – | – | – | – | – | – | inactive | inactive | – | – | – | – | – | – | –
3 | COc1cccc2c1C(=O)c1c(O)c3c(c(O)c1C2=O)C[C@@](O)(C(=O)O)C[C@@H]3O[C@H]1C[C@H](N)[C@H](O)[C@H](C)O1.Cl | Active | – | – | – | – | > 100000 nM | 65000 nM | – | – | Active | – | – | – | 151 | 142 | 151 | 163 | 100 | 107 | ΔTm (Calf thymus DNA [20]): 2.6 °C; Activity (Mus musculus [21]): Non-toxic
4 | COC(=O)[C@]1(O)Cc2c(O)c3c(c(O)c2[C@@H](O[C@H]2C[C@H](N)[C@H](O)[C@H](C)O2)C1)C(=O)c1c(OC)cccc1C3=O.Cl | Active | – | – | – | – | 2000 nM | 900 nM | – | – | Active | – | – | – | 125 | 108 | 112 | 115 | 107 | 103 | ΔTm (Calf thymus DNA [23]): 12.6 °C; Activity (Mus musculus [24]): Non-toxic; T/C (P388 [25]): 141
5 | COC(=O)[C@]1(O)Cc2c(O)c3c(c(O)c2[C@@H](O)C1)C(=O)c1c(OC)cccc1C3=O | – | – | – | – | – | – | – | – | – | – | – | inactive | inactive | – | – | – | – | – | – | –
6 | COc1cccc2c1C(=O)c1c(O)c3c(c(O)c1C2=O)C[C@@](O)(C(C)=O)C[C@@H]3O[C@H]1C[C@H](N)[C@H](O)[C@H](C)O1 [DAUNORUBICIN] | Active | 150 | 96 | 157 | 142 | 300 nM | 300 nM | 112 | 130 | Active | Non-toxic | – | – | – | – | – | – | – | – | ΔTm (Calf thymus DNA [26]): 16.8 °C; T/C (P388 [27]): 150
